Reference: ChEMBL document CHEMBL1138590, “Discovery of novel dihydro-9,10-ethano-anthracene carboxamides as glucocorticoid receptor modulators” (Bioorg Med Chem Lett, 2009)

Assays:
[1] = biological target: T1, Mineralocorticoid receptor (Homo sapiens) (UniProt P08235); assay: Antagonist activity at mineralocorticoid receptor in human A549 cells assessed as inhibition of 1.25 nM aldosterone-induced effect at 0.1 uM; format: functional, cell-based
T1 sequence (whole entry): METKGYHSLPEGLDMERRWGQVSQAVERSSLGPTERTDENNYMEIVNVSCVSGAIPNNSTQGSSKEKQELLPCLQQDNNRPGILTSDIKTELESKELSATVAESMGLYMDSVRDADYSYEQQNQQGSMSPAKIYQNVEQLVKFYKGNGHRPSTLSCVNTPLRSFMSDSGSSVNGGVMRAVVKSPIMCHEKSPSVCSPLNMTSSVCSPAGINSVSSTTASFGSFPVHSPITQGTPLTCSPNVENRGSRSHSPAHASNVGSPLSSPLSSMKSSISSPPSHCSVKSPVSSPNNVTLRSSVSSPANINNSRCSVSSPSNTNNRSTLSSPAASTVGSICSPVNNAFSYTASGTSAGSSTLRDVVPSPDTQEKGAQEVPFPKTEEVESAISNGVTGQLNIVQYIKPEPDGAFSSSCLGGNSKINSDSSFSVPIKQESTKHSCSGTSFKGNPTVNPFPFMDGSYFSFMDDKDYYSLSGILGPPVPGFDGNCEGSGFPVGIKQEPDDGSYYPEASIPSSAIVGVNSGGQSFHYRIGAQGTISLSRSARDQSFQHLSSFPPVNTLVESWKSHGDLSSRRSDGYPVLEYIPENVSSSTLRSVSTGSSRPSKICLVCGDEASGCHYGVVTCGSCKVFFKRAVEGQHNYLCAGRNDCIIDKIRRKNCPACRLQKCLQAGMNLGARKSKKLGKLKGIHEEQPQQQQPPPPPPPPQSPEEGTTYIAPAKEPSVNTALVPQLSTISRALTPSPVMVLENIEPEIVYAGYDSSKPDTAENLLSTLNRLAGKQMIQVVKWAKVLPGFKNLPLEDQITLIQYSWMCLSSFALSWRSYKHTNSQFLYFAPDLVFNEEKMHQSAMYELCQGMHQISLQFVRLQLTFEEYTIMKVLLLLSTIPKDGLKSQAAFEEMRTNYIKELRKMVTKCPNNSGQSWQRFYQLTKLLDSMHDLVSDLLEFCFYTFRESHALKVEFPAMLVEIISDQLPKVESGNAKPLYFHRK

Glucocorticoid receptor [2] = biological target: T2, Glucocorticoid receptor (Homo sapiens, UniProt P04150); assay: Transrepression activity at GR in PMA-stimulated human A549 cells assessed as inhibition of AP1 response element-induced luciferase reporter gene activity; format: cell-based
T2 sequence (P04150 whole entry): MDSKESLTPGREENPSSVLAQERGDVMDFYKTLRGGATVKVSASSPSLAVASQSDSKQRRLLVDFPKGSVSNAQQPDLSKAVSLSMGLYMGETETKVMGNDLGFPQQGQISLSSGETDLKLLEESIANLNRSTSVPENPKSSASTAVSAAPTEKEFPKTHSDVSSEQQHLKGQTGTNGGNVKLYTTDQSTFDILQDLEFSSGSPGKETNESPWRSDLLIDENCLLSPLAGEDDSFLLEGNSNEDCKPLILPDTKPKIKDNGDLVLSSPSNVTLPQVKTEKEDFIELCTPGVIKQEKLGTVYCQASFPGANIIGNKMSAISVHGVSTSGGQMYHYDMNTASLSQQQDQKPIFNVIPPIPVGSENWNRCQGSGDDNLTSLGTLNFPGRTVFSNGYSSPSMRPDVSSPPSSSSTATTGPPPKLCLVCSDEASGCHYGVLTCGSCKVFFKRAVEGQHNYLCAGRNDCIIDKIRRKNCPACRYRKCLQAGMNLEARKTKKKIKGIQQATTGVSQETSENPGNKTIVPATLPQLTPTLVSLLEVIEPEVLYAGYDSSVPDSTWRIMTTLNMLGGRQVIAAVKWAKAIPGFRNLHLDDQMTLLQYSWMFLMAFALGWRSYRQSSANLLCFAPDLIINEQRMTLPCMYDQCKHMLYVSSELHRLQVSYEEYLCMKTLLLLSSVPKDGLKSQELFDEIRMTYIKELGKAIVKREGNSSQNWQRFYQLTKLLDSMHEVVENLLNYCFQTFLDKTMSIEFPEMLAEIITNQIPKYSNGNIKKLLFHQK

Glucocorticoid receptor [3] = biological target: T2, Glucocorticoid receptor; assay: Agonist activity at GR ligand binding domain expressed in human NP1 cells assessed as glucocorticoid response element transactivation by GAL4 luciferase reporter gene assay; format: cell-based
Glucocorticoid receptor [4] = biological target: T2, Glucocorticoid receptor; assay: Transrepression activity at GR in IL-1-beta-stimulated human A549 cells assessed as inhibition of NF-kappaB-dependent E-selectin transcription by luciferase reporter gene assay; format: cell-based
Progesterone receptor = biological target: T3, Progesterone receptor (Homo sapiens, UniProt P06401); assay: Displacement of […] from progesterone receptor by fluorescence polarization assay
T3 sequence (P06401 whole entry): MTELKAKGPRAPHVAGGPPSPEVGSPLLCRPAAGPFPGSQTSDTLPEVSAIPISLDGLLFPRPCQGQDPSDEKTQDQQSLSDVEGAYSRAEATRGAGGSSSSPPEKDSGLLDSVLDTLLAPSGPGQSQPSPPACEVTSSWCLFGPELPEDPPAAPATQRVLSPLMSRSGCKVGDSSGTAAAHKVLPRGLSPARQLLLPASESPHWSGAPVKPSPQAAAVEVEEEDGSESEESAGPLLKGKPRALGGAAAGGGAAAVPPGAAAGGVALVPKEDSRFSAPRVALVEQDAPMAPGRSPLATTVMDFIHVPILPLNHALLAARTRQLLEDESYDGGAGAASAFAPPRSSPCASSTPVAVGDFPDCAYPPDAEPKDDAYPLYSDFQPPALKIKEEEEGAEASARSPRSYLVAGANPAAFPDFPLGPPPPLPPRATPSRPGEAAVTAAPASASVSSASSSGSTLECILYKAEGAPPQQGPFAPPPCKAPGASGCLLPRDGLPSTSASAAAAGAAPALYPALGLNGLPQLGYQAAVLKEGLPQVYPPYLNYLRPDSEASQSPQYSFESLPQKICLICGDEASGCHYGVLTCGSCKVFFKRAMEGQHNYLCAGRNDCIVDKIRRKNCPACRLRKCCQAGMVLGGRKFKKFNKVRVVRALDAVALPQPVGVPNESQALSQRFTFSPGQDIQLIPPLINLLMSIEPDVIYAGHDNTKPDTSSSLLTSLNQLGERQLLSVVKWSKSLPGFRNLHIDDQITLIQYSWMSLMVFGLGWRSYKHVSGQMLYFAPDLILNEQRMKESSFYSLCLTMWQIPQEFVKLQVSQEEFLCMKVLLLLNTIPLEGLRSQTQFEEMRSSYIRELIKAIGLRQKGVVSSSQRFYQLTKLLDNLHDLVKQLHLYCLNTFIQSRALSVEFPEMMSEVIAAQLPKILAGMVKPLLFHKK
Method in brief: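 Fluorescence polarization competition binding: the test compound competes with a fluorescently labelled ligand for binding to the full-length receptor or its ligand-binding domain. IC50 is fitted from the polarization signal with a four-parameter logistic equation. Ki is derived by Cheng–Prusoff, Ki = IC50/(1 + ligand concentration/Kd). Values are means of duplicate experiments.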

Structure (SMILES)	inhibition [1] [%]	EC50 (Glucocorticoid receptor [2]) [nM]	EC50 (Glucocorticoid receptor [3]) [nM]	EC50 (Glucocorticoid receptor [4]) [nM]	Ki (Progesterone receptor) [nM]
C[C@@]1(C(=O)Nc2nccs2)CC2(C#N)c3ccccc3C1c1ccccc12	47	243	> 10000	19.4	34
C[C@@]1(C(=O)Nc2nccs2)CC2c3ccccc3C1c1ccccc12	3	115			147
